Measured values reported in article PMC9118414 (ACS Omega, 2022).

Columns and labels:
Experiment in all cases: Acute cytotoxicity, sulforhodamine B
Assay type in all cases: cell-based
[1] = system: peripheral blood mononuclear cells (PBMC); details: Homo sapiens, 72 h, read-out: IC50 on cell viability, PBMC
How it was run: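 PBMC were collected from healthy volunteers and kept in RPMI 1640 with 10% FBS and antibiotics at 37 °C, 5% CO2. 1.0 × 10^5 cells were exposed to various test-compound concentrations for 72 h. Viability read by sulforhodamine B assay. IC50 derived by curve fitting; values are means of three independent experiments.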

[2] = system: PC3 prostate adenocarcinoma; details: Homo sapiens, 72 h, read-out: IC50 on cell viability, PC3
[3] = system: HEK293 human embryonic kidney cells; details: HEK293, 72 h, read-out: IC50 on cell viability, HEK293
[4] = system: HL60 promyelocytic leukemia; details: Homo sapiens, HL-60, 72 h, read-out: IC50 on cell viability, HL60
[5] = system: A549 nonsmall cell lung carcinoma; details: Homo sapiens, A549, 72 h, read-out: IC50 on cell viability, A549

COc1cccc2c1C(=O)c1c(O)c3c(c(O)c1C2=O)C[C@@](O)(C(=O)CO)C[C@@H]3O[C@H]1C[C@H](N)[C@H](O)[C@H](C)O1 [Doxorubicin]
IC50 [1]: 5200 ± 1800 nM | IC50 [2]: 2700 ± 1300 nM | IC50 [3]: 4800 ± 2000 nM | IC50 [4]: 70 ± 40 nM | IC50 [5]: 1800 ± 900 nM
